From ChEMBL document CHEMBL2375213, “Synthesis and anticancer activity of novel spiro-isoxazoline and spiro-isoxazolidine derivatives of α-santonin” (Eur J Med Chem, 2013)

What was measured:
PC-3 [1] = assay: Cell cycle arrest in human PC3 cells assessed as accumulation at S phase at 5 uM after 24 hrs by propidium iodide staining-based FACS flow cytometric analysis (reference value: 8.5%); type: functional
Procedure, shortened: (§1)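 PC-3 cells (1×10^6/well) exposed 24 h to test agent at 1, 5 or 10 μM. Cells washed twice in ice-cold PBS, fixed in 70% ethanol for 30 min, then treated with RNase A (0.1 mg/mL, 37 °C, 30 min). Propidium iodide staining 30 min on ice in the dark. DNA content read by flow cytometry with 488 nm excitation and doublet discrimination, 10,000 events.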

HCT-116 = assay: Antiproliferative activity against human HCT116 cells after 48 hrs by sulforhodamine B assay; type: functional, cell-based; settings: HCT-116, 48 h
[2] = target: Transcription factor p65 (Homo sapiens) (UniProt Q04206); assay: Inhibition of NFkappaB p65 in nuclear extract of human PC3 cells assessed as reduction in binding to consensus DNA sequence at 10 uM after 24 hrs relative to control; type: cell-based; settings: PC-3
Chain of Transcription factor p65 (Homo sapiens) (Q04206 whole entry): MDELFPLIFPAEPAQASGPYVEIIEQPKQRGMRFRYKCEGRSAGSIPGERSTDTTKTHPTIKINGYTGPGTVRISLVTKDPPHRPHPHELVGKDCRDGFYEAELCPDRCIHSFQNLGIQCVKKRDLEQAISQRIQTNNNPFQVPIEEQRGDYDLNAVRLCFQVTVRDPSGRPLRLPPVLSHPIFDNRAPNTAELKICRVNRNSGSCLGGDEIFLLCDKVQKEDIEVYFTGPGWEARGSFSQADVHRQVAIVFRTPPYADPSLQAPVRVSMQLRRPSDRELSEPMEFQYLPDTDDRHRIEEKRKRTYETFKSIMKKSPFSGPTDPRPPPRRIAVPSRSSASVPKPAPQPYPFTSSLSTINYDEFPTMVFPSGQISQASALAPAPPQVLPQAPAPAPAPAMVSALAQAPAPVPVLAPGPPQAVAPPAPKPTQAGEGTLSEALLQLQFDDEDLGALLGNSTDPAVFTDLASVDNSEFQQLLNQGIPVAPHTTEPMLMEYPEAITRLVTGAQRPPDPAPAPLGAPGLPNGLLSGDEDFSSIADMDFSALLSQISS
Procedure, shortened: (§2)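 PC-3 cells (5×10^6) treated 24 h at varied concentrations. Nuclear extract made by hypotonic lysis (HEPES/KOH pH 7.9) followed by high-salt extraction. Nuclear protein (20 µg) incubated overnight at 4 °C in wells carrying immobilized NF-κB DNA consensus element, then anti-p65 primary antibody 1 h and HRP secondary 1 h. Substrate 30 min, OD 450 nm, normalized to untreated control = 100%.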

PC-3 [3] = assay: Cell cycle arrest in human PC3 cells assessed as accumulation at subG1 phase at 1 uM after 24 hrs by propidium iodide staining-based FACS flow cytometric analysis (reference value: 13.1%); type: functional; procedure, shortened: as §1
PC-3 [4] = assay: Cell cycle arrest in human PC3 cells assessed as accumulation at M phase at 1 uM after 24 hrs by propidium iodide staining-based FACS flow cytometric analysis (reference value: 3%); type: functional; procedure, shortened: as §1
PC-3 [5] = assay: Cell cycle arrest in human PC3 cells assessed as accumulation at S phase at 1 uM after 24 hrs by propidium iodide staining-based FACS flow cytometric analysis (reference value: 8.5%); type: functional; procedure, shortened: as §1
PC-3 [6] = assay: Cell cycle arrest in human PC3 cells assessed as accumulation at subG1 phase at 5 uM after 24 hrs by propidium iodide staining-based FACS flow cytometric analysis (reference value: 13.1%); type: functional; procedure, shortened: as §1
A549 = assay: Antiproliferative activity against human A549 cells after 48 hrs by sulforhodamine B assay; type: functional, cell-based; settings: A549, 48 h
PC-3 [7] = assay: Cell cycle arrest in human PC3 cells assessed as accumulation at M phase at 5 uM after 24 hrs by propidium iodide staining-based FACS flow cytometric analysis (reference value: 3%); type: functional; procedure, shortened: as §1
[8] = target: Transcription factor p65 (Homo sapiens) (UniProt Q04206); assay: Inhibition of NFkappaB p65 in nuclear extract of human PC3 cells assessed as reduction in binding to DNA response element after 24 hrs; type: cell-based; settings: PC-3; procedure, shortened: as §2
PC-3 [9] = assay: Cell cycle arrest in human PC3 cells assessed as accumulation at subG1 phase after 24 hrs by propidium iodide staining-based FACS flow cytometric analysis; type: functional; procedure, shortened: as §1
PC-3 [10] = assay: Cell cycle arrest in human PC3 cells assessed as accumulation at subG1 phase at 10 uM after 24 hrs by propidium iodide staining-based FACS flow cytometric analysis (reference value: 13.1%); type: functional; procedure, shortened: as §1
HEp-2 = assay: Antiproliferative activity against human Hep2 cells after 48 hrs by sulforhodamine B assay; type: functional, cell-based; settings: HEp-2, 48 h
PC-3 [11] = assay: Cell cycle arrest in human PC3 cells assessed as accumulation at G0/G1 phase at 10 uM after 24 hrs by propidium iodide staining-based FACS flow cytometric analysis (reference value: 68.2%); type: functional; procedure, shortened: as §1
PC-3 [12] = assay: Antiproliferative activity against human PC3 cells after 48 hrs by sulforhodamine B assay; type: functional, cell-based; settings: PC-3, 48 h
PC-3 [13] = assay: Cell cycle arrest in human PC3 cells assessed as accumulation at G0/G1 phase at 5 uM after 24 hrs by propidium iodide staining-based FACS flow cytometric analysis (reference value: 68.2%); type: functional; procedure, shortened: as §1
MCF7 = assay: Antiproliferative activity against human MCF7 cells after 48 hrs by sulforhodamine B assay; type: functional, cell-based; settings: MCF7, 48 h
THP-1 = assay: Antiproliferative activity against human THP1 cells after 48 hrs by sulforhodamine B assay; type: functional, cell-based; settings: THP-1, 48 h
[14] = target: Transcription factor p65 (Homo sapiens) (UniProt Q04206); assay: Inhibition of NFkappaB p65 in nuclear extract of human PC3 cells assessed as reduction in binding to consensus DNA sequence at 5 uM after 24 hrs relative to control; type: cell-based; settings: PC-3; procedure, shortened: as §2
PC-3 [15] = assay: Cell cycle arrest in human PC3 cells assessed as accumulation at M phase at 10 uM after 24 hrs by propidium iodide staining-based FACS flow cytometric analysis (reference value: 3%); type: functional; procedure, shortened: as §1
PC-3 [16] = assay: Cell cycle arrest in human PC3 cells assessed as accumulation at S phase at 10 uM after 24 hrs by propidium iodide staining-based FACS flow cytometric analysis (reference value: 8.5%); type: functional; procedure, shortened: as §1
PC-3 [17] = assay: Cell cycle arrest in human PC3 cells assessed as accumulation at G0/G1 phase at 1 uM after 24 hrs by propidium iodide staining-based FACS flow cytometric analysis (reference value: 68.2%); type: functional; procedure, shortened: as §1
[18] = target: Transcription factor p65 (Homo sapiens) (UniProt Q04206); assay: Inhibition of NFkappaB p65 in nuclear extract of human PC3 cells assessed as reduction in binding to consensus DNA sequence at 1 uM after 24 hrs relative to control; type: cell-based; settings: PC-3; procedure, shortened: as §2

| Structure (SMILES) | Activity (PC-3 [1]) [%] | IC50 (HCT-116) [µM] | Activity (PC-3 [3]) [%] | Activity (PC-3 [4]) [%] | Activity (PC-3 [5]) [%] | Activity (PC-3 [6]) [%] | IC50 (A549) [µM] | Activity (PC-3 [7]) [%] | Activity (PC-3 [9]) | Activity (PC-3 [10]) [%] | IC50 (HEp-2) [µM] | Activity (PC-3 [11]) [%] | IC50 (PC-3 [12]) [µM] | Activity (PC-3 [13]) [%] | IC50 (MCF7) [µM] | IC50 (THP-1) [µM] | Activity (PC-3 [15]) [%] | Activity (PC-3 [16]) [%] | Activity (PC-3 [17]) [%] | further results |
| --- | --- | --- | --- | --- | --- | --- | --- | --- | --- | --- | --- | --- | --- | --- | --- | --- | --- | --- | --- | --- |
| CC1=C2[C@H]3OC(=O)C4(C[C@@H](c5ccc(Br)cc5)N(c5ccccc5)O4)[C@@H]3CC[C@@]2(C)C=CC1=O (some centres not stated) | 4.5 | 37 | 25.6 | 2 | 6.2 | 39.7 | 31 | 1.2 | Dose-dependent effect | 67.9 | 65 | 3.1 | 0.01 | 43.5 | 0.3 | 0.5 | 0.4 | 0.4 | 60.9 | inhibition [2]: 57%; inhibition [8]: Dose-dependent effect; inhibition [14]: 43%; inhibition [18]: 20% |
| CC1=C2[C@H]3OC(=O)C4(C[C@H](c5ccc(Br)cc5)N(c5ccccc5)O4)[C@@H]3CC[C@@]2(C)C=CC1=O (some centres not stated) | 4.4 | 100 | 33.8 | 1.6 | 4.2 | 34.7 | 100 | 0.8 | Dose-dependent effect | 42.8 | 100 | 53.2 | 0.1 | 55.8 | 0.8 | 0.3 | 1.3 | 4.9 | 55.3 | – |
